This is an account of results in ChEMBL document CHEMBL1132592, “Synthesis of novel 2-benzothiopyran and 3-benzothiepin derivatives and their stimulatory effect on bone formation” (J Med Chem, 1999).

In the first test the target is T1, Alkaline phosphatase, tissue-nonspecific isozyme (Mus musculus) (UniProt P09242).
T1 sequence (whole entry): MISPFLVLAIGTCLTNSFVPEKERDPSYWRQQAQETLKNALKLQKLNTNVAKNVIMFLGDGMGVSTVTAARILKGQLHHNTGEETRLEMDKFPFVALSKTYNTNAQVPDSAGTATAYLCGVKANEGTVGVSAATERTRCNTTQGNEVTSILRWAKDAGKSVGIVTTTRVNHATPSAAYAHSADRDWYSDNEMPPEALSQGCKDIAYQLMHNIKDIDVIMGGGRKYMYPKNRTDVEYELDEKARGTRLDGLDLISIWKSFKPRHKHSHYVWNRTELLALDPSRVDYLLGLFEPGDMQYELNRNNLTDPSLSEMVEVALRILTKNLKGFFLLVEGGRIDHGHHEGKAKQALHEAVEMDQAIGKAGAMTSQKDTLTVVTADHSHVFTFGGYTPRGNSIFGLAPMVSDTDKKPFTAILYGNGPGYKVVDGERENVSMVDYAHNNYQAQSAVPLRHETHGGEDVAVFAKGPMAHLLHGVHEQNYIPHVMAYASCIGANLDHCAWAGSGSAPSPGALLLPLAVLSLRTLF
Kind of test: Alkaline phosphatase stimulatory activity of 10E-5 M compound in culture of MC3T3-E1 in absence of BMP. In a few lines: (§1)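 Mouse osteoblastic MC3T3-E1 cells, 3000 cells/well, grown 3 days in α-MEM with 10% FBS, then switched to α-MEM with 1% FBS plus compound, with or without recombinant Xenopus BMP-4/7 heterodimer (3 ng/mL), for 3 more days. ALP in lysate supernatant read as absorbance at 405 nm; mean ± SE, n = 6; Dunnett's test vs matching control.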
The compound `CCOP(=O)(Cc1ccc(NC(=O)C2Cc3cc4c(cc3C(=O)C(C)S2)OCO4)cc1)OCC` (racemic) came in with an ALP activity of 0.178.
As for `CCOP(=O)(Cc1ccc(NC(=O)[C@@H]2Cc3cc4c(cc3C(=O)[C@@H](C)S2)OCO4)cc1)OCC`, the ALP activity amounted to 0.115.
On to `CCOP(=O)(Cc1ccc(NC(=O)[C@@H]2Cc3cc(OC)c(OC)cc3C(=O)CS2)cc1)OCC`, for which the ALP activity is 0.12.
The compound `CCOP(=O)(Cc1ccc(NC(=O)C2Cc3cc(OC)c(OC)cc3C(=O)CS2)cc1)OCC` (racemic) yielded an ALP activity of 0.143.
`CCOP(=O)(Cc1ccc(NC(=O)[C@H]2Cc3cc(OC)c(OC)cc3C(=O)CS2)cc1)OCC` registered an ALP activity of 0.164.
On to `CCOP(=O)(Cc1ccc(NC(=O)[C@H]2Cc3cc4c(cc3C(=O)[C@H](C)S2)OCO4)cc1)OCC`, for which the ALP activity was found to be 0.195.

For another test, the target named is T1, Alkaline phosphatase, tissue-nonspecific isozyme (Mus musculus). The test is described as follows: Alkaline phosphatase stimulatory activity of 10E-5 M compound in culture of MC3T3-E1 in presence of 3 ng/mL of BMP. In a few lines:
as §1
As for `CCOP(=O)(Cc1ccc(NC(=O)C2Cc3cc4c(cc3C(=O)C(C)S2)OCO4)cc1)OCC` (racemic), the ALP activity amounted to 0.221.
With `CCOP(=O)(Cc1ccc(NC(=O)[C@@H]2Cc3cc4c(cc3C(=O)[C@@H](C)S2)OCO4)cc1)OCC`, the ALP activity was 0.131.
Still for that read-out and setting: the value for `CCOP(=O)(Cc1ccc(NC(=O)[C@@H]2Cc3cc(OC)c(OC)cc3C(=O)CS2)cc1)OCC` was 0.131; that for `CCOP(=O)(Cc1ccc(NC(=O)C2Cc3cc(OC)c(OC)cc3C(=O)CS2)cc1)OCC` (racemic) was 0.169.
Take `CCOP(=O)(Cc1ccc(NC(=O)[C@H]2Cc3cc(OC)c(OC)cc3C(=O)CS2)cc1)OCC`: the ALP activity stood at 0.199.
For the compound `CCOP(=O)(Cc1ccc(NC(=O)[C@H]2Cc3cc4c(cc3C(=O)[C@H](C)S2)OCO4)cc1)OCC`, the ALP activity amounted to 0.284.

For a further test the target is unchanged. Kind of test: Alkaline phosphatase stimulatory activity of 10E-6 M compound in culture of MC3T3-E1 in absence of BMP. In outline: as §1
As for `CCOP(=O)(Cc1ccc(NC(=O)C2Cc3cc4c(cc3C(=O)C(C)S2)OCO4)cc1)OCC` (racemic), the ALP activity was 0.133.
As for `CCOP(=O)(Cc1ccc(NC(=O)[C@H]2Cc3cc4c(cc3C(=O)[C@H](C)S2)OCO4)cc1)OCC`, the ALP activity was found to be 0.154.

The target is the same in another test. The test is described as follows: Alkaline phosphatase stimulatory activity of 10E-6 M compound in culture of MC3T3-E1 in presence of 3 ng/mL of BMP. In outline:
as §1
Turning to `CCOP(=O)(Cc1ccc(NC(=O)C2Cc3cc4c(cc3C(=O)C(C)S2)OCO4)cc1)OCC` (racemic), the ALP activity was 0.162.
For the compound `CCOP(=O)(Cc1ccc(NC(=O)[C@H]2Cc3cc4c(cc3C(=O)[C@H](C)S2)OCO4)cc1)OCC`, the ALP activity amounted to 0.191.

For the next test, the target named is T2, Alkaline phosphatase, tissue-nonspecific isozyme (Rattus norvegicus) (UniProt P08289).
T2 sequence (whole entry): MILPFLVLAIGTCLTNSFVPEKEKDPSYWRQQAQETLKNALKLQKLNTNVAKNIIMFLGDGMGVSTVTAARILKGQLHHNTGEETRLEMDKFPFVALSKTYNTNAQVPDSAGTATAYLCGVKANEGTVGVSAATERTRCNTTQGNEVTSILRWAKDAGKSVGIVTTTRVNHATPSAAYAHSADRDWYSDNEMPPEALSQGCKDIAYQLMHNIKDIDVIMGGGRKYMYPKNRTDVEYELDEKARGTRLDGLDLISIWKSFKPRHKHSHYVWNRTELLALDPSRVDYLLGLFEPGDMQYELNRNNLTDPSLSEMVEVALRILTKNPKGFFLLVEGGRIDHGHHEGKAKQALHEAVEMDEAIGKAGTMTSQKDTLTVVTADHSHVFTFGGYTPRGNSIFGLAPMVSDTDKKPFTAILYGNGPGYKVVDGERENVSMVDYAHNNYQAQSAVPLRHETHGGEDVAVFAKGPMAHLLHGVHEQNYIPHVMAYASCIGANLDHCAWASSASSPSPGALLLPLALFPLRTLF
The test is described as follows: Effect on alkaline phosphatase activity compared to control in culture of rat bone marrow stromal cells, 10E-5 M concentration. The class given is tissue-based. In a few lines: (§2)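 Rat femoral marrow stromal cells subcultured at 4 × 10^4 cells/well in α-MEM with 15% FBS, ascorbate, 10 mM β-glycerophosphate and 10^-7 M dexamethasone. Compound added day 1 to day 10-14, medium refreshed every other day. Lysate ALP (Lowry method) given as fold of control; n = 5–10; Student's t-test.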
In turn, `COP(=O)(Cc1ccc(NC(=O)[C@H]2Cc3cc4c(cc3C(=O)[C@H](C)S2)OCO4)cc1)OC` showed an ALP activity of 7.2.
`CCOP(=O)(Cc1ccc(NC(=O)[C@@H]2SCC(=O)c3cc(OC)c(OC)cc32)cc1)OCC` returned an ALP activity of 2.5.
As to `CCOP(=O)(Cc1ccccc1NC(=O)[C@H]1Cc2cc3c(cc2C(=O)[C@H](C)S1)OCO3)OCC`, the ALP activity stood at 1.1.
As for `CCOP(=O)(Cc1ccc(NC(=O)[C@H]2Cc3cc(OC)c(OC)cc3C(=O)[C@H](C(C)C)S2)cc1)OCC`, the ALP activity was 1.4.
Still for that read-out and setting: the value for `CCOP(=O)(Cc1ccc(NC(=O)[C@H]2Cc3ccc(Cl)cc3C(=O)CS2)cc1)OCC` was 1.1.
`CCOP(=O)(Cc1ccc(NC(=O)[C@H]2Cc3cc4c(cc3C(=O)[C@H](C)S2)OCO4)cc1)OCC` registered an ALP activity of 5.5.
On to `Cc1ccc(NC(=O)[C@@H]2SCC(=O)c3cc(C4CCCCC4)ccc32)cc1`, for which the ALP activity was 1.7.
The same measure, in the same setting: the value for `CCOP(=O)(Cc1ccc(NC(=O)[C@@H]2SCC(=O)c3cc(-c4ccc(Cl)cc4)ccc32)cc1)OCC` was 1.7; that for `CCOP(=O)(CCNC(=O)[C@H]1Cc2cc3c(cc2C(=O)[C@H](C)S1)OCO3)OCC` was 1.1; that for `CCOP(=O)(OCC)c1ccc(NC(=O)[C@@H]2SCC(=O)c3cc(C)c(C)cc32)cc1` was 1.5.
Turning to `CCOP(=O)(CCc1ccc(NC(=O)[C@H]2Cc3cc4c(cc3C(=O)[C@H](C)S2)OCO4)cc1)OCC`, the ALP activity worked out at 1.9.
As to `CCOP(=O)(OCC)c1ccc(NC(=O)[C@@H]2SCC(=O)c3cc4c(cc32)CCC4)cc1`, the ALP activity turned out to be 1.1.

The target of the next test is T2, Alkaline phosphatase, tissue-nonspecific isozyme (Rattus norvegicus). The test is described as follows: Effect of 10E-5 M compound on alkaline phosphatase activity in culture of rat bone marrow stromal cells. The class given is tissue-based. In a few lines:
(§3)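 Femoral marrow stromal cells from 7-week-old male Sprague-Dawley rats. Primary culture 1 week in α-MEM (10 mM HEPES pH 7.0, 15% FBS, 2 mM glutamine, 50 μg/mL ascorbate, 10 mM β-glycerophosphate, 10^-7 M dexamethasone), 37 °C, 5% CO2. Subcultured at 4 × 10^4 cells/well; compound (10 mM stock in EtOH-DMSO 1:1 or DMF) from day 1 to day 10-14, medium changed every other day. Lysate ALP (Lowry method) in nmol/min/well; mean ± SE, n = 5–10.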
For `CCOP(=O)(Cc1ccc(NC(=O)C2Cc3cc4c(cc3C(=O)C(C)S2)OCO4)cc1)OCC` (racemic), the ALP activity worked out at 1210.
Compound `CCOP(=O)(Cc1ccc(NC(=O)[C@@H]2Cc3cc4c(cc3C(=O)[C@@H](C)S2)OCO4)cc1)OCC` yielded an ALP activity of 566.
In the case of `CCOP(=O)(Cc1ccc(NC(=O)[C@@H]2Cc3cc(OC)c(OC)cc3C(=O)CS2)cc1)OCC`, the ALP activity was 770.
Still for that read-out and setting: to `CCOP(=O)(Cc1ccc(NC(=O)C2Cc3cc(OC)c(OC)cc3C(=O)CS2)cc1)OCC` (racemic) belongs 1910; to `CCOP(=O)(Cc1ccc(NC(=O)[C@H]2Cc3cc4c(cc3C(=O)[C@H](C)S2)OCO4)cc1)OCC`, 1640.

A further test has the same target. The test is described as follows: Effect of 10E-6 M compound on alkaline phosphatase activity in culture of rat bone marrow stromal cells. In outline:
as §3
`CCOP(=O)(Cc1ccc(NC(=O)C2Cc3cc4c(cc3C(=O)C(C)S2)OCO4)cc1)OCC` (racemic): the ALP activity came out at 411.
For `CCOP(=O)(Cc1ccc(NC(=O)[C@@H]2Cc3cc4c(cc3C(=O)[C@@H](C)S2)OCO4)cc1)OCC`, the ALP activity came out at 160.
`CCOP(=O)(Cc1ccc(NC(=O)[C@H]2Cc3cc4c(cc3C(=O)[C@H](C)S2)OCO4)cc1)OCC` came in with an ALP activity of 682.

A further test shares this target. The test is described as follows: Effect of 10E-7 M compound on alkaline phosphatase activity compared to control in culture of rat bone marrow stromal cells. In outline:
as §2
In turn, `COP(=O)(OC)c1ccc(NC(=O)C2SCC(=O)c3cc(C4CCCCC4)ccc32)cc1` (configuration not stated) returned an ALP activity of 1.5.
Compound `CCOP(=O)(CCc1ccc(NC(=O)C2SCC(=O)c3cc(C4CCCCC4)ccc32)cc1)OCC` (configuration not stated) had an ALP activity of 1.5.
`CCCCOP(=O)(Cc1ccc(NC(=O)C2SCC(=O)c3cc(C4CCCCC4)ccc32)cc1)OCCCC` (configuration not stated) registered an ALP activity of 1.7.
`CCCOP(=O)(OCCC)c1ccc(NC(=O)C2SCC(=O)c3cc(C4CCCCC4)ccc32)cc1` (configuration not stated): the ALP activity is 1.5.
For `COP(=O)(Cc1ccc(NC(=O)C2SCC(=O)c3cc(C4CCCCC4)ccc32)cc1)OC` (configuration not stated), the ALP activity came to 1.7.
`CCOP(=O)(Cc1ccccc1NC(=O)C1SCC(=O)c2cc(C3CCCCC3)ccc21)OCC` (configuration not stated) yielded an ALP activity of 1.5.
On to `CC(C)OP(=O)(Cc1ccc(NC(=O)C2SCC(=O)c3cc(C4CCCCC4)ccc32)cc1)OC(C)C` (configuration not stated), for which the ALP activity turned out to be 2.
In the case of `CCOP(=O)(OCC)c1ccc(NC(=O)C2SCC(=O)c3cc(C4CCCCC4)ccc32)cc1` (configuration not stated), the ALP activity stood at 1.6.

Another test shares this target. The test is described as follows: Effect of 10E-7 M compound on alkaline phosphatase activity in culture of rat bone marrow stromal cells. In outline: as §3
In turn, `CCOP(=O)(Cc1ccc(NC(=O)C2Cc3cc4c(cc3C(=O)C(C)S2)OCO4)cc1)OCC` (racemic) registered an ALP activity of 185.
Same read-out and setting: to `CCOP(=O)(Cc1ccc(NC(=O)[C@@H]2Cc3cc4c(cc3C(=O)[C@@H](C)S2)OCO4)cc1)OCC` belongs 166; to `CCOP(=O)(Cc1ccc(NC(=O)[C@H]2Cc3cc4c(cc3C(=O)[C@H](C)S2)OCO4)cc1)OCC`, 192.
